Measured values reported in the RNAGym collection of RNA variant scans (doi:10.1038/s41586-018-0170-7).

B1: tRNA (parent)
chain: GUUCCGUUGGCGUAAUGGUAACGCGUCUCCCUCCUAAGGAGAAGACUGCGGGUUCGAGUCCCGUACGGAACG

Variants of: B1
Test: yeast fitness, log relative to wild type (ln ratio); higher = fitter; tRNA-Arg(CCU), competitive growth, 37 C, 1 M NaCl
In short: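 Fitness is the natural log of each genotype's generations divided by the wild type's. Generations were derived as OD-scaled log2 output/input frequency from 125 bp paired-end Illumina counts, weighting replicates by inverse variance. Pools of the tRNA-Arg(CCU) variant library, on a HIS3 centromeric plasmid in BY4742 lacking the chromosomal gene, grew ~6.5 generations (~26.5 h) in SC-HIS 1M NaCl at 37 °C after 4 generations in SC-HIS at 30 °C.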

| Variant | yeast fitness (ln) |
| --- | --- |
| AUUCCUUUGGCGUAAUGGUAACGCGUCUCCCUCCUAAGGAGACGAUUGCGGGUUCGAGUCCCGUAAGGAGUG | -0.237 |
| AUUCCUUUGGCGUAAUGGUAACGCGUCUCCCUCCUAAGGAGACGACUGCGGGUUCGAGUCCCGUAUGGGGUG | -0.371 |
| AUUCCUUUGGCGUAAUGGUAACGCGUUUCCCUCCUAAGGAGACGACUGCGGGUUCGAGUCCCGUACGGAGUG | -0.426 |
| AUUCCUUUGGCGUAAUGGUAACGCGUCUCCCUCCUAAGGAGACGAUUGCGGGUUCGAGUCCCGUAAGGGUUG | -0.301 |
| AUUCCUUUGGCGUAAUGGUAACGCGUUUCCCUCCUAAGGAGACGACUGCGGGUUCGAGUCCCGUACGGAACG | -0.258 |
| AUUCCUUUGGCGUAAUGGUAACGCGUCUCCCUCCUAAGGAGACGACUGCGGGUUCGAGUCCCGUAAGGAUUG | -0.386 |
| AUUCCUUUGGCGUAAUGGUAACGCGUUUCCCUCCUAAGGAGACGAUUGCGGGUUCGAGUCCCGUACGGAACG | -0.258 |
| AUUCCUUUGGCGUAAUGGUAACGCGUCUCCCUCCUAAGGAGACGACUGCGGGUUCGAGUCCCGUAUGGAAUG | -0.333 |
| AUUCCUUUGGCGUAAUGGUAACGCGUCUCCCUCCUAAGGAGAAGACUGCGGGUUCGAGUCCCGUACGGGUUG | -0.407 |
| AUUCCUUUGGCGUAAUGGUAACGCGUCUCCCUCCUAAGGAGACGAUUGCGGGUUCGAGUCCCGUAUGGAAUG | -0.275 |
| AUUCCUUUGGCGUAAUGGUAACGCGUUUCCCUCCUAAGGAGACGAUUGCGGGUUCGAGUCCCGUACGGAGUG | -0.321 |
| AUUCCUUUGGCGUAAUGGUAACGCGUCUCCCUCCUAAGGAGACGACUGCGGGUUCGAGUCCCGUAAGGAUCG | -0.411 |
| AUUCCUUUGGCGUAAUGGUAACGCGUCUCCCUCCUAAGGAGACGACUGCGGGUUCGAGUCCCGUAAGGAGCG | -0.135 |
| AUUCCUUUGGCGUAAUGGUAACGCGUUUCCCUCCUAAGGAGACGAUUGCGGGUUCGAGUCCCGUACGGGAUG | -0.328 |
| AUUCCUUUGGCGUAAUGGUAACGCGUUUCCCUCCUAAGGAGACGAUUGCGGGUUCGAGUCCCGUACGGAUUG | -0.318 |
| AUUCCUUUGGCGUAAUGGUAACGCGUCUCCCUCCUAAGGAGACGACUGCGGGUUCGAGUCCCGUAUGGGAUG | -0.587 |
| AUUCCUUUGGCGUAAUGGUAACGCGUCUCCCUCCUAAGGAGACGACUGCGGGUUCGAGUCCCGUACGGAAUG | -0.101 |
| AUUCCUUUGGCGUAAUGGUAACGCGUUUCCCUCCUAAGGAGACGACUGCGGGUUCGAGUCCCGUACGGGUCG | -0.481 |
| AUUCCUUUGGCGUAAUGGUAACGCGUUUCCCUCCUAAGGAGACGACUGCGGGUUCGAGUCCCGUACGGGGCG | -0.536 |

| Variant | yeast fitness (ln) |
| --- | --- |
| AUUCCUUUGGCGUAAUGGUAACGCGUCUCCCUCCUAAGGAGACGAUUGCGGGUUCGAGUCCCGUAUGGGUCG | -0.305 |
| AUUCCUUUGGCGUAAUGGUAACGCGUCUCCCUCCUAAGGAGACGAUUGCGGGUUCGAGUCCCGUAUGGGGCG | -0.389 |
| AUUCCUUUGGCGUAAUGGUAACGCGUUUCCCUCCUAAGGAGAAGACUGCGGGUUCGAGUCCCGUACGGAACG | -0.16 |
| AUUCCUUUGGCGUAAUGGUAACGCGUCUCCCUCCUAAGGAGACGAUUGCGGGUUCGAGUCCCGUAAGGAUUG | -0.334 |
| AUUCCUUUGGCGUAAUGGUAACGCGUCUCCCUCCUAAGGAGACGAUUGCGGGUUCGAGUCCCGUAAGGGUCG | -0.474 |
| AUUCCUUUGGCGUAAUGGUAACGCGUCUCCCUCCUAAGGAGACGAUUGCGGGUUCGAGUCCCGUAAGGGGCG | -0.258 |
| AUUCCUUUGGCGUAAUGGUAACGCGUCUCCCUCCUAAGGAGACGACUGCGGGUUCGAGUCCCGUAUGGGUCG | -0.452 |
| AUUCCUUUGGCGUAAUGGUAACGCGUCUCCCUCCUAAGGAGACGACUGCGGGUUCGAGUCCCGUAUGGGGCG | -0.469 |
| AUUCCUUUGGCGUAAUGGUAACGCGUCUCCCUCCUAAGGAGACGAUUGCGGGUUCGAGUCCCGUAUGGGGUG | -0.333 |
| AUUCCUUUGGCGUAAUGGUAACGCGUUUCCCUCCUAAGGAGACGAUUGCGGGUUCGAGUCCCGUACGGGUCG | -0.347 |
| AUUCCUUUGGCGUAAUGGUAACGCGUUUCCCUCCUAAGGAGACGAUUGCGGGUUCGAGUCCCGUACGGGGCG | -0.346 |
| AUUCCUUUGGCGUAAUGGUAACGCGUCUCCCUCCUAAGGAGAAGACUGCGGGUUCGAGUCCCGUACGGGAUG | -0.186 |
| AUUCCUUUGGCGUAAUGGUAACGCGUUUCCCUCCUAAGGAGACGAUUGCGGGUUCGAGUCCCGUACGGAGCG | -0.385 |
| AUUCCUUUGGCGUAAUGGUAACGCGUUUCCCUCCUAAGGAGACGAUUGCGGGUUCGAGUCCCGUACGGAUCG | -0.346 |
| AUUCCUUUGGCGUAAUGGUAACGCGUCUCCCUCCUAAGGAGAAGACUGCGGGUUCGAGUCCCGUACGGGGCG | -0.198 |
| AUUCCUUUGGCGUAAUGGUAACGCGUCUCCCUCCUAAGGAGAAGACUGCGGGUUCGAGUCCCGUACGGGUCG | -0.131 |
| AUUCCUUUGGCGUAAUGGUAACGCGUCUCCCUCCUAAGGAGACGACUGCGGGUUCGAGUCCCGUAUGGAGUG | -0.424 |
| AUUCCUUUGGCGUAAUGGUAACGCGUCUCCCUCCUAAGGAGACGAUUGCGGGUUCGAGUCCCGUAUGGGAUG | -0.43 |
| AUUCCUUUGGCGUAAUGGUAACGCGUCUCCCUCCUAAGGAGACGAUUGCGGGUUCGAGUCCCGUAAGGAAUG | -0.0191 |
